test system: Plasmodium falciparum; experiment: In vitro activity against Plasmodium falciparum; type: functional, organism-based
Outline: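 P. falciparum cultures at 0.3-0.5% parasitemia (percentage of infected erythrocytes) exposed to drug for one parasite cycle (48 h). Some drugs were dissolved in DMSO, then diluted in culture medium (final DMSO ≤0.25%). [3H]hypoxanthine was then added for 18 h to measure viability. IC50 is 50% inhibition of parasite growth, given as the mean of at least two independent experiments in triplicate using different stock solutions.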

| SMILES | IC50 [nM] |
| --- | --- |
| CCCCC[N+](C)(C)CC(C)O (stereo unspecified) | 115000 |
| CC[N+](CC)(CC)CCCCCCCCCCCCCCCC[N+](CC)(CC)CC | 1.6 |
| CC[N+](CC)(CC)CCCCCC[N+](CC)(CC)CCCCCC[N+](CC)(CC)CC | 800000 |
| CCCCCCCCCCCC[N+](C)(C)CCC[N+](C)(C)CCCCCCCCCCCC | 10800 |
| C[N+]1(CCCCCCCCCCCCCC[N+]2(C)CCCC2)CCCC1 | 1.1 |
| CCCCCCCCCCCC[N+](C)(C)CC(C)O (stereo unspecified) | 430 |
| CCCCCCCC[N+](C)(C)C | 5000 |
| CCCCCCCCCCCCCCCC[N+](C)(C)CCO | 810 |
| CCCCCCCCCCCC[N+](C)(C)CCCCCC[N+](C)(C)CCCCCCCCCCCC | 220 |
| CC[N+](CC)(CC)CCCCCCCCCCCC[N+](CC)(CC)CC | 45 |
| C=CC[N+](C)(C)CCCCCCCCCCCC | 270 |
| C#CC[N+](C)(C)CCCCCCCCCCCC[N+](C)(C)CC#C | 7.6 |
| CCCCCC[N+](CC)(CC)CC | 9700 |
| CCCCCCCC[N+](C)(C)CCO | 3850 |
| CCCCCCCCCCCCCCCC[N+](CC)(CC)CC | 140 |
| CCCCCCCCCCCCCCCCCC[N+](CC)(CC)CC | 270 |
| C#CCC[N+](C)(C)CCCCCCCCCCCC | 230 |
| C=CC[N+](C)(CC=C)CCCCCCCCCCCC | 140 |

| SMILES | IC50 [nM] |
| --- | --- |
| CCCCCCCCCCCCCC[N+]1(C)CCCC1 | 270 |
| CC[N+](CC)(CC)CCCCCCCC[N+](CC)(CC)CC | 540 |
| CCCCCCCCCCCCCCCC[N+]1(C)CCCC1 | 420 |
| CCCCCC[N+]1(C)CCCC1 | 26000 |
| C#CC[N+](C)(CC#C)CCCCCCCCCCCC | 380 |
| CC[N+](CC)(CCO)CCCCCCCCCCCCCCCC[N+](CC)(CC)CCO | 4.9 |
| CC[N+](CC)(CC)CCCCCCCCCCCCCCCCCCCCC[N+](CC)(CC)CC | 0.003 |
| C[N+]1(CCCCCCCCCCCCCCCC[N+]2(C)CCCC2)CCCC1 | 0.64 |
| CCCCCCCCCCCC[N+](C)(C)CCCCCCCCCCCCCCCC[N+](C)(C)CCCCCCCCCCCC | 1800 |
| C#CC[N+](C)(C)CCCCCCCCCCCC | 360 |
| C[N+](C)(C)CCCCCCCCc1ccccc1 | 620 |
| C#CCC[N+](C)(C)CCCCCCCCCCCC[N+](C)(C)CCC#C | 44 |
| CCCCCCCCCCCC[N+](C)(C)CCCCCCCCCCCC[N+](C)(C)CCCCCCCCCCCC | 180 |
| CCCCCCCCCCCC[N+]1(C)CCCC1 | 220 |
| C[N+](C)(C)CCCCCCCCCCCCCCCC[N+](C)(C)C | 4 |
| CCCCCCCCCCCC[N+](C)(C)C(C)C(O)c1ccccc1 (stereo unspecified) | 670 |
| C[N+]1(CCCCCCCCCCCC[N+]2(C)CCCC2)CCCC1 | 13 |
| C=CC[N+](CC)(CC)CCCCCCCCCCCC[N+](CC)(CC)CC=C | 5.3 |
